# Laboratory results from ChEMBL document CHEMBL1138064, “Discovery of N-[(3R)-1-azabicyclo[2.2.2]oct-3-yl]furo[2,3-c]pyridine-5-carboxamide, an agonist of the alpha7 nicotinic acetylcholine receptor, for the potential treatment of cognitive deficits in schizophrenia: synthesis and structure--activity relationship” (J Med Chem, 2006).
# The source made the active and inactive calls. No cut-off for these calls is given here.
# Tests used:
# [1] = Oral bioavailability in rat constant infusion model; assay type: ADME, organism-based; details: in vivo
# In short: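 Rat clearance and oral bioavailability derived from a constant infusion model.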
# [2] = Clearance in rat at 5 mg/kg; assay type: ADME, organism-based; parameters: dose 5 mg/kg; details: in vivo
# [3] = target: Neuronal acetylcholine receptor subunit alpha-7 (Rattus norvegicus) (UniProt Q05941); assay: Activity at alpha-7 nAChR in Sprague-Dawley rat hippocampal neurons assessed as induction of MLA-inhibited desensitizing inward current at 30 uM relative to (-)-nicotine; assay type: functional, tissue-based; parameters: scale not given: the % may be the effect or the level left; details: Hippocampus
# In short: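 Rat hippocampal neurons were recorded by whole-cell patch clamp with rapid agonist application. Desensitizing inward currents were measured, and α7 mediation was tested with MLA (10 nM), n = 3.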
# [4] = system: Rattus norvegicus; assay: Reversal of amphetamine-induced gating deficit in Sprague-Dawley at 10 mg/kg, iv; assay type: functional
# In short: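 Anesthetised rats; d-amphetamine 1 mg/kg iv given to disrupt auditory gating recorded in the hippocampal CA3 region (conditioning vs test responses, analogous to human P50). Agonist given iv afterwards; read-out is % gating versus amphetamine-alone. The 10 mg/kg dose was run as a separate experiment. Brain drug levels were measured after the iv doses.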
# [5] = target: Beta-1 adrenergic receptor (Homo sapiens) (UniProt P08588); assay: Inhibition of adrenergic beta-1 receptor at 1 uM
# [6] = target: Sodium-dependent noradrenaline transporter (Homo sapiens) (UniProt P23975); assay: Inhibition of human NE transporter at 1 uM
# [7] = target: Translocator protein (Homo sapiens) (UniProt P30536); assay: Inhibition of peripheral BZD receptor at 1 uM
# [8] = target: Cannabinoid receptor 1 (Homo sapiens) (UniProt P21554); assay: Inhibition of CB1 receptor at 1 uM
# [9] = target: D(1A) dopamine receptor (Homo sapiens) (UniProt P21728); assay: Inhibition of D1 receptor at 1 uM
# [10] = target: D(3) dopamine receptor (Homo sapiens) (UniProt P35462); assay: Inhibition of D3 receptor at 1 uM
# [11] = target: 5-hydroxytryptamine receptor 6 (Homo sapiens) (UniProt P50406); assay: Inhibition of 5HT6 receptor at 1 uM
# [12] = organism: Homo sapiens; assay: Inhibition of site 2 of sodium channel at 1 uM
# [13] = organism: Homo sapiens; assay: Inhibition of chloride channel at 1 uM
# [14] = target: Phospholipase A2 (Homo sapiens) (UniProt P04054); assay: Inhibition of phospholipase A2 at 1 uM
# [15] = target: Prostaglandin G/H synthase 1 (Homo sapiens) (UniProt P23219); assay: Inhibition of COX1 at 1 uM
# [16] = target: cGMP-dependent 3',5'-cyclic phosphodiesterase (Homo sapiens) (UniProt O00408); assay: Inhibition of PDE2 at 1 uM
# [17] = target: Phosphodiesterase 4 (Homo sapiens) (UniProt P27815+Q08499+Q07343+Q08493); assay: Inhibition of PDE4 at 1 uM; assay type: protein assay
# [18] = target: Cathepsin B (Homo sapiens) (UniProt P07858); assay: Inhibition of cathepsin B at 1 uM
# [19] = target: Acetylcholinesterase (Homo sapiens) (UniProt P22303); assay: Inhibition of acetylcholinesterase at 1 uM
# [20] = system: Rattus norvegicus; assay: Ability to recognize novel object in Sprague-Dawley rat at 1 mg/kg, sc after 24 hrs; assay type: functional, organism-based; parameters: dose 1 mg/kg
# In short: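 Rats dosed subcutaneously 30 min before each of three experimental sessions. Discrimination between the novel and the familiar object was scored after a 24 h delay.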
# [21] = Ratio of drug level in brain against plasma in rat by MBUA method after 60 min; assay type: ADME, organism-based; details: brain and plasma
# [22] = target: Neuronal acetylcholine receptor subunit alpha-7 (Rattus norvegicus, UniProt Q05941); assay: Displacement of [3H]MLA from alpha-7 nAChR in Sprague-Dawley rat brain homogenates; assay type: tissue-based
# In short: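 Rat brain homogenate binding assay with [3H]MLA as radioligand. Values are the average of two or more experiments.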
# [23] = target: Acetylcholine receptor; alpha1/beta1/delta/gamma (Homo sapiens, UniProt P02708+P07510+P11230+Q07001); assay: Inhibition of alpha-1-beta-1-gamma-delta nAChR expressed in TE671cells by FLIPR assay; assay type: functional, cell-based, TE-671
# In short: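 Functional FLIPR read-out in TE671 cells expressing native muscle-type α1β1γδ nAChR, cell-based; tested for agonist and antagonist activity; IC50 in µM.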
# [24] = system: Rattus norvegicus; assay: Drug level in Sprague-Dawley rat brain at 10 mg/kg, iv; assay type: ADME, organism-based; parameters: dose 10 mg/kg, route intravenous; details: in vivo, read-out: Drug uptake
# In short: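 Anesthetized rats received d-amphetamine (1 mg/kg, iv) and then the agonist iv in the auditory gating model. Brain concentrations were measured after the iv agonist dose.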
# [25] = target: Adenosine A2 receptor (Homo sapiens) (UniProt P29275+P29274); assay: Inhibition of adenosine A2 receptor at 1 uM; assay type: protein assay
# [26] = target: Adenosine receptor A3 (Homo sapiens) (UniProt P0DMS8); assay: Inhibition of adenosine A3 receptor at 1 uM
# [27] = target: Serotonin 3 (5-HT3) receptor; assay: Activity at 5HT3 receptor expressed in SHEP1 cells by FLIPR assay; assay type: functional, cell-based, Homo sapiens
# In short: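 Cell-based FLIPR functional assay in SH-EP1 cells expressing 5-HT3.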
# [28] = target: Endothelin-1 receptor (Homo sapiens) (UniProt P25101); assay: Inhibition of human ETA receptor at 1 uM
# [29] = target: Muscarinic acetylcholine receptor M4 (Homo sapiens) (UniProt P08173); assay: Inhibition of M4 receptor at 1 uM
# [30] = target: Muscarinic acetylcholine receptor M5 (Homo sapiens) (UniProt P08912); assay: Inhibition of M5 receptor at 1 uM
# [31] = target: Neuromedin-K receptor (Homo sapiens) (UniProt P29371); assay: Inhibition of NK3 receptor at 1 uM
# [32] = target: Delta-type opioid receptor (Homo sapiens) (UniProt P41143); assay: Inhibition of human delta opioid receptor at 1 uM
# [33] = target: Kappa-type opioid receptor (Homo sapiens) (UniProt P41145); assay: Inhibition of human kappa opioid receptor at 1 uM
# [34] = organism: Homo sapiens; assay: Inhibition of PCP receptor at 1 uM
# Sequence of Acetylcholine receptor; alpha1/beta1/delta/gamma (P02708 whole entry): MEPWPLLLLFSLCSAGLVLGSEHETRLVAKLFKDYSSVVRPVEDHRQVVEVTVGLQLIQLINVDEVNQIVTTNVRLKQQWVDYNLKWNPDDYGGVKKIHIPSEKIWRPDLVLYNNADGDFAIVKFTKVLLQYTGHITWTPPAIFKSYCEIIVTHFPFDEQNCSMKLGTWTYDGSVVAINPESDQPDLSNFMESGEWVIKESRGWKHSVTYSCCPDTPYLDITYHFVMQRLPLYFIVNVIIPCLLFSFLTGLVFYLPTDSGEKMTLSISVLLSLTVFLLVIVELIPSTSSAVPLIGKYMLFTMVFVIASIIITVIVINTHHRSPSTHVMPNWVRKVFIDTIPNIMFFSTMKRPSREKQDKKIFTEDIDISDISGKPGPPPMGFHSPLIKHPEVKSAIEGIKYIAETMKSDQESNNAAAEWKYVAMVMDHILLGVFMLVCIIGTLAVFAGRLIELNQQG
# Sequence of Acetylcholine receptor; alpha1/beta1/delta/gamma (P07510 whole entry): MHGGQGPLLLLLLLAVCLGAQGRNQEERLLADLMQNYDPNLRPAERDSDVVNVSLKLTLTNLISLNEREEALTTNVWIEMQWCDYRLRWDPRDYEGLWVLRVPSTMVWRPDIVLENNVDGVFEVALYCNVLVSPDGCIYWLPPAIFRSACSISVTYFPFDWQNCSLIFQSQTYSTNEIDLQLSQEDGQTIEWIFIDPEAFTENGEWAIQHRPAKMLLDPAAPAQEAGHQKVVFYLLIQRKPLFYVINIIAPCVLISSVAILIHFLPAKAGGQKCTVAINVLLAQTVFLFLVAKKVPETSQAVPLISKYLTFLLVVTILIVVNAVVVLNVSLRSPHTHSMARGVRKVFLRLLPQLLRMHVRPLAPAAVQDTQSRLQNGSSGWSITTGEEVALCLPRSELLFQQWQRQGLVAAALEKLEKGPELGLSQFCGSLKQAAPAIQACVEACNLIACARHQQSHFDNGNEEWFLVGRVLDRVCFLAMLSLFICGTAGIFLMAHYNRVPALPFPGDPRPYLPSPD
# Sequence of Acetylcholine receptor; alpha1/beta1/delta/gamma (P11230 whole entry): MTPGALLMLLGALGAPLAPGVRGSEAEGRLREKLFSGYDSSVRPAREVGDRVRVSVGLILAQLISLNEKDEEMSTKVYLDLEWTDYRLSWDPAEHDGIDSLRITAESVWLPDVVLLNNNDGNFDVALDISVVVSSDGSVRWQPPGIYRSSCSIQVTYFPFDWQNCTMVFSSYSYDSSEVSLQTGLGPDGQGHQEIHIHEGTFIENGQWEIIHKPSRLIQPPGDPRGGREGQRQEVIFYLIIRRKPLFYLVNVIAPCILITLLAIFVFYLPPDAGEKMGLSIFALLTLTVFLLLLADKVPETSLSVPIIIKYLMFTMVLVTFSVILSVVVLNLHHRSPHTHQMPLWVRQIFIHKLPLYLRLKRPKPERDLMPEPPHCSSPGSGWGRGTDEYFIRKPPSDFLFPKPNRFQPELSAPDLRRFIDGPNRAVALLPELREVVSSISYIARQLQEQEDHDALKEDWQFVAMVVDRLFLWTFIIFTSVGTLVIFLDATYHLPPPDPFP
# Sequence of Acetylcholine receptor; alpha1/beta1/delta/gamma (Q07001 whole entry): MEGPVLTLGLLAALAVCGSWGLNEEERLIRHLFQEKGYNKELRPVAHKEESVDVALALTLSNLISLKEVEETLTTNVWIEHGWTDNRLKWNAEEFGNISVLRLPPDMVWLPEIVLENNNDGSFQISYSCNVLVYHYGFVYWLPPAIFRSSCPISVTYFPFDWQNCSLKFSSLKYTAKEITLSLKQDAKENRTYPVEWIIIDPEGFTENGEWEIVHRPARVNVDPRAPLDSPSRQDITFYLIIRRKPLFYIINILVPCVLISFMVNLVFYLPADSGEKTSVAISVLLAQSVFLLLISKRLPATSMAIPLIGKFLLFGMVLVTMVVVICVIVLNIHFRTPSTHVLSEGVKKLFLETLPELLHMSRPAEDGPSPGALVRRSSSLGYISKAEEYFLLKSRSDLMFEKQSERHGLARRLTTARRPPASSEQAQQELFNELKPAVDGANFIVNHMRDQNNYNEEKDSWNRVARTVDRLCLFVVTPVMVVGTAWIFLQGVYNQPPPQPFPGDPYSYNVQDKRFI
# Sequence of Translocator protein (Homo sapiens) (P30536 whole entry): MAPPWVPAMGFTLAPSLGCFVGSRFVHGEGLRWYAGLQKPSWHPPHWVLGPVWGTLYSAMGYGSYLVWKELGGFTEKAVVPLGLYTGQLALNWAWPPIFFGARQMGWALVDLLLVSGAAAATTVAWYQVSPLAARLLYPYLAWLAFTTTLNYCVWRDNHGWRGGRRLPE
# Sequence of Prostaglandin G/H synthase 1 (Homo sapiens) (P23219 whole entry): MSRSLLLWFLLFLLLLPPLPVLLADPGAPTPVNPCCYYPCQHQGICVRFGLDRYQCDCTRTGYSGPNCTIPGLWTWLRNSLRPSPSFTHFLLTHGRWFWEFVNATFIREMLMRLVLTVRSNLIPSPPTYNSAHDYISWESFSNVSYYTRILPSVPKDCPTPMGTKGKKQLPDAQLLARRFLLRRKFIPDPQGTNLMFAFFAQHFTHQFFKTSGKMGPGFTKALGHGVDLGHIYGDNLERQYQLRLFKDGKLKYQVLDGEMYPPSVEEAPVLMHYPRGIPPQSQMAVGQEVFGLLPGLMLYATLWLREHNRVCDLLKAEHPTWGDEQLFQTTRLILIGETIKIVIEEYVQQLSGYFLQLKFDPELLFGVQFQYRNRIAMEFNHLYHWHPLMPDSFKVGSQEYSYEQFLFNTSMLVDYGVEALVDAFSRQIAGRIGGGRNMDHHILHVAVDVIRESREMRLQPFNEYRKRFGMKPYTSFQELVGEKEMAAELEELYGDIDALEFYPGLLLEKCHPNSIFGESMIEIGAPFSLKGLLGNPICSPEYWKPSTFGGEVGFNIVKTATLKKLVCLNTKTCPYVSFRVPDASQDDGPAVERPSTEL
# Sequence of Acetylcholinesterase (Homo sapiens) (P22303 whole entry): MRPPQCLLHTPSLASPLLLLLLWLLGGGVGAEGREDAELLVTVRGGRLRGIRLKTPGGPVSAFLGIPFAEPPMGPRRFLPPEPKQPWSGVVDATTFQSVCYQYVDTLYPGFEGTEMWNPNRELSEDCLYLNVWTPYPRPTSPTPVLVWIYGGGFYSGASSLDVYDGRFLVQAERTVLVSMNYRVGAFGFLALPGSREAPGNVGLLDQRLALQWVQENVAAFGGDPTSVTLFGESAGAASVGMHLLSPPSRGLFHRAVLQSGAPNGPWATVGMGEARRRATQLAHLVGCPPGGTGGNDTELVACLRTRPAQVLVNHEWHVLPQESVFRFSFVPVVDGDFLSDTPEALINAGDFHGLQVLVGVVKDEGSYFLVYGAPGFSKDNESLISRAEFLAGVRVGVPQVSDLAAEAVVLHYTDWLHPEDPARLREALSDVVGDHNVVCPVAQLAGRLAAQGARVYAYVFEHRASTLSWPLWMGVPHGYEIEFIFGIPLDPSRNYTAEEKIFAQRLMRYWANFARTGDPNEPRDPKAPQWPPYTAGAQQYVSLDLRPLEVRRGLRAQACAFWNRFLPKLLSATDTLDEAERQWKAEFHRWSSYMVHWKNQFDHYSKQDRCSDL
# Sequence of 5-hydroxytryptamine receptor 6 (Homo sapiens) (P50406 whole entry): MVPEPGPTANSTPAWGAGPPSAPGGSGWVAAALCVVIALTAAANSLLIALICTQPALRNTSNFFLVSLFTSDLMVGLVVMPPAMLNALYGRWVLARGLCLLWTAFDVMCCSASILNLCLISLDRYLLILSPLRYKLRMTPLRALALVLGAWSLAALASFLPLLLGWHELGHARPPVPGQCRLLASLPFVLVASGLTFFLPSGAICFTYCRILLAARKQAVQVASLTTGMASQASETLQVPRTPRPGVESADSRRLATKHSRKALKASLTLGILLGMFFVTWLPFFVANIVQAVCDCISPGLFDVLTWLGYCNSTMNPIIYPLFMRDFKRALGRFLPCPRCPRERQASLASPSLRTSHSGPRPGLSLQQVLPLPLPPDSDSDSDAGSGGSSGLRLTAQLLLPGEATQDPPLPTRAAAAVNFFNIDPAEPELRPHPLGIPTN
# Sequence of Delta-type opioid receptor (Homo sapiens) (P41143 whole entry): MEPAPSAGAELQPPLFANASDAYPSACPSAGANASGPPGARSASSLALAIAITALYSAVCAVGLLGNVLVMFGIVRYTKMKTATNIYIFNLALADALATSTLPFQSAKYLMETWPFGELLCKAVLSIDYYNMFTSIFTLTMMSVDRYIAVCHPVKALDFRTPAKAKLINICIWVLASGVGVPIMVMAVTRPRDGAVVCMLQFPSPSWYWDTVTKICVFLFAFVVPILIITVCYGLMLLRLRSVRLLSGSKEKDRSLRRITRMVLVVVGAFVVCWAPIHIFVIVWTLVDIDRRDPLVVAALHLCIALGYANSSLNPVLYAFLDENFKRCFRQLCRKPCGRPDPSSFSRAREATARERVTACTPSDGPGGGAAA
# Sequence of Beta-1 adrenergic receptor (Homo sapiens) (P08588 whole entry, looked up): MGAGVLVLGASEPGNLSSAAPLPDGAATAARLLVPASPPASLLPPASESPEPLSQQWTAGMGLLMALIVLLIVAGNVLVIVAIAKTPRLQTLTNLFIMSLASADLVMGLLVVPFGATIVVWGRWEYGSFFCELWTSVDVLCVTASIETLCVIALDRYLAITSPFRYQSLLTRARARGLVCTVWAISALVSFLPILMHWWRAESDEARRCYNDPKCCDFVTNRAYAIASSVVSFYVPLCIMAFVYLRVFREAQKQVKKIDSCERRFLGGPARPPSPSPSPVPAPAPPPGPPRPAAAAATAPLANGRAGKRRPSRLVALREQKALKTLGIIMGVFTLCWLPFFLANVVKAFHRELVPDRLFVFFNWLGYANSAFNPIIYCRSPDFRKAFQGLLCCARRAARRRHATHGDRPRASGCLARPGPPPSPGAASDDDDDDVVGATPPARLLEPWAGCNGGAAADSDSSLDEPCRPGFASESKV
# Sequence of Phospholipase A2 (Homo sapiens) (P04054 23-148 limits assumed): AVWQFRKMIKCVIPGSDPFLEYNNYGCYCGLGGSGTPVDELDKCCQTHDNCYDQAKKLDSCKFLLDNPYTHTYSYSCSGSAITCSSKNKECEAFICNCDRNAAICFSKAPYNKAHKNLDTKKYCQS
compound,measurement,setting,value
O=C(N[C@H]1CN2CCC1CC2)c1cc2ccoc2cn1 [PHA-543613],bioavailability,[1],63%
same,clearance,[2],33.3 mL/min/kg
same,Activity,[3],220%
same,Activity,[4],51%
same,inhibition,[5],< 10%
same,inhibition,[6],< 10%
same,inhibition,[7],< 10%
same,inhibition,[8],< 10%
same,inhibition,[9],< 10%
same,inhibition,[10],10%
same,inhibition,[11],< 10%
same,inhibition,[12],13%
same,inhibition,[13],< 10%
same,inhibition,[14],20%
same,inhibition,[15],< 10%
same,inhibition,[16],25%
same,inhibition,[17],< 10%
same,inhibition,[18],< 10%
same,inhibition,[19],< 10%
same,Activity,[20],Active
same,Kp at 1 h,[21],1.5
same,Ki,[22],8.8 nM
same,IC50,[23],> 100000 nM
same,concentration,[24],14.9 µM
same,inhibition,[25],< 10%
same,inhibition,[26],12%
same,Ki,[27],628 nM
same,inhibition,[28],< 10%
same,inhibition,[29],< 10%
same,inhibition,[30],< 10%
same,inhibition,[31],< 10%
same,inhibition,[32],14%
same,inhibition,[33],< 10%
same,inhibition,[34],< 10%
